Only some compounds are listed: those with a hit (about 1.7% of all), similar ones and a draw of the others.
PolyA inh: blocks polyadenylation in yeast reporter cells. S. cerevisiae SKY197-pL101 polyadenylation reporter, beta-gal luminescence; efflux-impaired pdr1/pdr3 knockout yeast; score 100 = 6 SD above DMSO. activity score, % at 12 µM. AID 1875. 300,000 compounds, 0.02% hits;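 active = lowest replicate activity score at least 50, where 100 means six control SD above control mean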;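 also: yeast exposed to compound for 9 h at 30 °C; higher score means more reporter readthrough which indicates perturbed polyadenylation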
proCasp3 act: activates human procaspase-3 | recombinant procaspase-3 D3A, Ac-DEVD-pNA absorbance 405 nm | AID 463141 | 330,000 compounds, 0.11% hits | activation, % at 8.5 µM;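 active = activation above the mean of all tested compounds plus 3 SD, cut at about 21% in these data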;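 also: 0% = DMSO alone and 100% = DMSO wells spiked with extra 5 µM PC-3 D3A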
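Compound: 8.5 µM single point, 0.8% DMSO / Material: Autoprocessing-dead procaspase-3 D3A mutant enzyme / Timing: 1 h preincubation plus 2 h reaction at 25 °C / Medium: Zinc-free HEPES/NaCl buffer with 0.01% Triton X-100 at pH 7.4 / Technique: 405 nm absorbance of p-nitroaniline, reads at 0 and 120 min / Repeats: one well per compound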
Neddyl block: cullin neddylation inhibition; calls only at 25 µM; 360,000 compounds, 0.58% hits; AID 651699; TR-FRET cullin neddylation, biochemical; in the data active = inhibition above about 36%
procasp7 counter: activates human procaspase-7, counter-screen for procaspase-3 activators; recombinant procaspase-7, Ac-DEVD-pNA absorbance 405 nm; D23A/D198A/D206A triple mutant, cannot self-cleave; scale: DMSO 0, 5 µM enzyme 100; activation, % at 8.5 µM; 330,000 compounds, 0.093% hits; AID 463210;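 active = percent activation above the screen-wide mean plus 3 SD, cut at about 25% in these data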
Target sequence (P55210 whole entry D23A/D198A/D206A): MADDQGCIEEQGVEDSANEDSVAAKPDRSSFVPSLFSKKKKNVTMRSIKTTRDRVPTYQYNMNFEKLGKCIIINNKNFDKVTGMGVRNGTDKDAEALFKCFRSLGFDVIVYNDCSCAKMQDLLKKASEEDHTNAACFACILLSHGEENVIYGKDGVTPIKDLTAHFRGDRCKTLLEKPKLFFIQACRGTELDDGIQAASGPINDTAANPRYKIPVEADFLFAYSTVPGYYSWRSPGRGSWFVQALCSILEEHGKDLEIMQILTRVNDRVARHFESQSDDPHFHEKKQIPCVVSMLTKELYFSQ
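Replicates: singlicate. Assay system: Procaspase-7 triple mutant (PC-7 D3A). Signal: 405 nm absorbance of p-nitroaniline. Times: 1 h preincubation, 2 h reaction. Buffer or medium: Zinc-free HEPES pH 7.4 with 300 mM NaCl, 0.01% Triton X-100. Also added: DEVD-pNA substrate. Benchmarks: DMSO wells as 0%, DMSO with 5 µM added PC-7 as 100%.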
IMP-1 inh-1: blocks Pseudomonas aeruginosa IMP-1 metallo-beta-lactamase | purified IMP-1, nitrocefin hydrolysis, epi-absorbance fluorescence | inhibition, % at 5.6 µM | 290,000 compounds, 0.45% hits;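 active = inhibition above the mean plus 3 SD of all compounds in the same screening run, cut at about 4.5% in these data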;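 also: 0% = IMP-1 with DMSO and 100% = DMSO wells lacking enzyme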
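Assay system: purified recombinant IMP-1 beta-lactamase. Input: IMP-1 0.2 nM before substrate addition. Buffer or medium: Zinc- and detergent-supplemented HEPES buffer, pH 7.1. Schedule: 25 °C, 15 min preincubation, 25 min reaction. Signal: Epi-absorbance fluorescence, 480 nm excitation, 530 nm emission. Evaluation: percent inhibition from optical density relative to buffer-blank wells.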
VIM-2 inhibitor: blocks Pseudomonas aeruginosa VIM-2 metallo-beta-lactamase | 290,000 compounds, 0.89% hits | inhibition, % at 5.6 µM | purified VIM-2, nitrocefin hydrolysis, epi-absorbance fluorescence | AID 1527;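 active = inhibition above the mean of all tested compounds plus 3 SD, cutoff set per screening run, cut at about 7.5% in these data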;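 also: red hydrolysis product quenches plate fluorescence so inhibitors raise well fluorescence; 0% = enzyme with DMSO and 100% = DMSO without enzyme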
IMP-1 inh-2: selectivity counter-screen for VIM-2 inhibitors: IMP-1 metallo-beta-lactamase inhibitors; purified IMP-1, nitrocefin hydrolysis, epi-absorbance fluorescence; 1,300 tested, under 10 active; AID 1856; shares compounds with VIM-2 inhibitor; inhibition, % at 5.6 µM; call rule not given here;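 also: 0% = enzyme with vehicle and 100% = vehicle without enzyme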
VIM-2 FRET ctr: VIM-2 FRET inhibition, artifact counter-screen; 1,300 compounds, 23% hits; AID 1857; inhibition, % at 5.6 µM; purified VIM-2, CCF2 FRET substrate hydrolysis; shares compounds with VIM-2 inhibitor;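 active = inhibition above the mean of all tested compounds plus 3 SD, cut at about 19% in these data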;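 also: 0% = VIM-2 plus DMSO and 100% = no enzyme wells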
TEM-1 inh: selectivity counter-screen for VIM-2 inhibitors: E. coli TEM-1 inhibitors. shares compounds with VIM-2 inhibitor. AID 1866. 1,300 compounds, 3% hits. Purified TEM-1, nitrocefin hydrolysis, epi-absorbance fluorescence. inhibition, % at 5.6 µM;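 active = inhibition above that campaign's mean inhibition plus 3 SD, cut at about 0.46% in these data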;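 also: 0% = TEM-1 with DMSO and 100% = TEM-1 with 100 µM potassium clavulanate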
Target sequence (P62593 whole entry, looked up): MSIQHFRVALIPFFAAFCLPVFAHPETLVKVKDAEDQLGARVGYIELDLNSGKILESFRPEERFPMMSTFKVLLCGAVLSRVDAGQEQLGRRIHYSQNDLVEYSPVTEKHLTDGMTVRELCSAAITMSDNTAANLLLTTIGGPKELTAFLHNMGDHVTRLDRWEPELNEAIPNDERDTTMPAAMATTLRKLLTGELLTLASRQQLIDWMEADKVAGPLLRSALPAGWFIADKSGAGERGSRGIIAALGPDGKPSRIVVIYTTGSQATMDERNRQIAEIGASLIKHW
VIM-2 inh conf: confirmation of P. aeruginosa VIM-2 metallo-beta-lactamase inhibitors; shares compounds with VIM-2 inhibitor; inhibition, % at 5.6 µM; purified VIM-2, nitrocefin hydrolysis, epi-absorbance; 1,300 compounds, 96% hits; AID 2187;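 active = inhibition of the VIM-2 beta-lactamase enzyme above about 11% from the earlier first-round screen, limit read from the data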;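 also: 0% = VIM-2 with DMSO and 100% = buffer wells without enzyme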
* marks the source's active call; other numbers are inactive results.

Results for CCn1c(-c2nn(-c3ccccc3)ccc2=O)n[nH]c1=S ?
PolyA inh: -12.3; proCasp3 act: -4.0; Neddyl block: inactive; procasp7 counter: -8.6; IMP-1 inh-1: -1.1; VIM-2 inhibitor: 17.9*; IMP-1 inh-2: -2.6; VIM-2 FRET ctr: 34.1*; TEM-1 inh: -5.6; VIM-2 inh conf: 22.8*

How did CCN(CC)c1ccc(/C=N/N2C(=O)c3ccccc3C2=O)cc1 do in these assays?
PolyA inh: 6.7; proCasp3 act: -0.7; Neddyl block: inactive; procasp7 counter: 0.9; IMP-1 inh-1: -3.5; VIM-2 inhibitor: -2.9

How did O=C(O)c1cccc(NC(=S)N/N=C/c2ccccc2OCc2cccc(Br)c2)c1 do in these assays?
PolyA inh: 14.0; Neddyl block: inactive; IMP-1 inh-1: -3.9; VIM-2 inhibitor: 73.9*; IMP-1 inh-2: -3.0; VIM-2 FRET ctr: 65.4*; TEM-1 inh: -8.6; VIM-2 inh conf: 39.8*

Results for O=[n+]1cc(-c2ccccc2)n([O-])c2c1CCCCC2 ?
PolyA inh: -6.4; proCasp3 act: 0.2; Neddyl block: inactive; procasp7 counter: 2.1; IMP-1 inh-1: -4.1; VIM-2 inhibitor: -2.2

Results for Cc1cccn2c(=O)c3cc(C(=O)NCCCN4CCCC4=O)n(C)c3nc12 ?
PolyA inh: -7.7; proCasp3 act: 3.7; procasp7 counter: -5.4; IMP-1 inh-1: -0.7; VIM-2 inhibitor: 17.3*; IMP-1 inh-2: -1.6; VIM-2 FRET ctr: -7.9; TEM-1 inh: 1.2*; VIM-2 inh conf: 25.8*

How did COc1ccc(C2=C/C(=C\c3ccccc3OC(C)=O)C(=O)O2)cc1 do in these assays?
PolyA inh: 4.1; proCasp3 act: 12.2; Neddyl block: inactive; procasp7 counter: -14.4; IMP-1 inh-1: 4.0; VIM-2 inhibitor: 1.9

How did COc1ccccc1-c1c(-c2ccc(OCC(=O)NN)cc2O)n[nH]c1C(F)(F)F do in these assays?
PolyA inh: 2.9; proCasp3 act: 2.1; Neddyl block: inactive; procasp7 counter: 7.3; IMP-1 inh-1: -1.6; VIM-2 inhibitor: -3.6

How did C/C(=N\NC(=O)c1ccccc1)c1ccc(-n2ccnc2)cc1 do in these assays?
PolyA inh: 3.8; proCasp3 act: 0.3; Neddyl block: inactive; procasp7 counter: -5.0; IMP-1 inh-1: -2.0; VIM-2 inhibitor: 0.5

What do the screens show for `CC(C)c1[nH]nc2c1C(c1cccc(OC(=O)N3CCOCC3)c1)C(C#N)=C(N)O2` (stereo unspecified)?
PolyA inh: 36.7; proCasp3 act: -4.1; Neddyl block: inactive; procasp7 counter: 8.1; IMP-1 inh-1: -2.2; VIM-2 inhibitor: -4.3

How did COc1ccc(C(=O)N2CCN(CC(=O)N3CCOCC3)CC2)cc1 do in these assays?
PolyA inh: 1.4; proCasp3 act: 12.3; Neddyl block: inactive; procasp7 counter: 1.5; IMP-1 inh-1: -0.2; VIM-2 inhibitor: 0.5

What do the screens show for `CCc1ccc(NC(=O)c2noc3c2CCc2ccccc2-3)cc1`?
PolyA inh: 4.1; proCasp3 act: 1.7; Neddyl block: inactive; procasp7 counter: 5.0; IMP-1 inh-1: 0.6; VIM-2 inhibitor: 1.8

What do the screens show for `Cc1noc(C)c1-c1ccc(C(=O)NCCC(F)(F)F)c2occc12`?
Neddyl block: inactive

How did O=C(NCc1ccccn1)c1ccc(Cl)c(S(=O)(=O)Nc2ccccc2C(=O)NCc2ccccn2)c1 do in these assays?
PolyA inh: 6.9; proCasp3 act: -10.7; Neddyl block: inactive; procasp7 counter: -7.3; IMP-1 inh-1: -4.5; VIM-2 inhibitor: -1.6

Results for CCn1c(-c2nn(-c3ccc(C)cc3)ccc2=O)n[nH]c1=S ?
PolyA inh: 2.6; proCasp3 act: 8.2; Neddyl block: inactive; procasp7 counter: 2.9; IMP-1 inh-1: -2.9; VIM-2 inhibitor: 14.2*; IMP-1 inh-2: -3.0; VIM-2 FRET ctr: 33.2*; TEM-1 inh: -7.1; VIM-2 inh conf: 22.2*

How did Oc1ccc(Oc2ccc3c(C(F)(F)F)cc(C(F)(F)F)nc3n2)cc1 do in these assays?
PolyA inh: 5.2; proCasp3 act: 16.4; Neddyl block: inactive; procasp7 counter: 3.5; IMP-1 inh-1: -0.5; VIM-2 inhibitor: 12.5*; IMP-1 inh-2: -2.8; VIM-2 FRET ctr: -0.6; TEM-1 inh: -6.3; VIM-2 inh conf: 28.1*

How did CCOC(=O)C(C)Sc1nc(-c2ccccn2)ncc1OC (stereo unspecified) do in these assays?
PolyA inh: -9.8; proCasp3 act: -5.2; Neddyl block: inactive; procasp7 counter: 10.8; IMP-1 inh-1: -4.5; VIM-2 inhibitor: 35.1*; IMP-1 inh-2: -3.4; VIM-2 FRET ctr: -20.4; TEM-1 inh: -5.7; VIM-2 inh conf: 43.4*

How did COc1ccc2cc(C(C)c3nc4ccccc4c(=O)n3N)ccc2c1 (stereo unspecified) do in these assays?
PolyA inh: 3.0; proCasp3 act: -0.8; Neddyl block: inactive; procasp7 counter: 3.6; IMP-1 inh-1: -1.8; VIM-2 inhibitor: -5.7

Results for COc1cc(OC)c(Nc2cc(C)nc3nc(C)nn23)cc1Cl ?
PolyA inh: -17.0; proCasp3 act: 4.1; Neddyl block: inactive; procasp7 counter: 10.8; IMP-1 inh-1: -4.1; VIM-2 inhibitor: 34.9*; IMP-1 inh-2: -3.7; VIM-2 FRET ctr: 0.6; TEM-1 inh: -8.1; VIM-2 inh conf: 43.6*

What do the screens show for `CCOC(=O)c1cnc2ccc(OC)cc2c1Nc1ccc(N2CCN(C)CC2)cc1`?
PolyA inh: -4.7; Neddyl block: inactive; IMP-1 inh-1: -1.6; VIM-2 inhibitor: 76.4*; IMP-1 inh-2: -2.0; VIM-2 FRET ctr: 0.7; TEM-1 inh: -6.9; VIM-2 inh conf: 84.7*

Results for Cc1c(OCC(=O)N2CCC[C@@H]2C(=O)O)ccc2c3c(c(=O)oc12)CCC3 ?
PolyA inh: -18.5; proCasp3 act: 1.5; Neddyl block: inactive; procasp7 counter: 0.3; IMP-1 inh-1: -3.8; VIM-2 inhibitor: 35.5*; IMP-1 inh-2: -3.5; VIM-2 FRET ctr: 50.8*; TEM-1 inh: -9.7; VIM-2 inh conf: 37.2*

Assay outcomes from PubChem.
